Laboratory results taken from ChEMBL document CHEMBL1649405, “Structure-activity relationships study of 6-chloro-4-(2-chlorophenyl)-3-(2-hydroxyethyl) quinolin-2(1H)-one derivatives as novel non-nucleoside anti-hepatitis B virus agents” (Eur J Med Chem, 2011).
pIC50: −log10 of the molar value.

Tests used:
[1] = Selectivity index, ratio of CC50 for human HepG2(2.2.15) cells to IC50 for Hepatitis B virus infected in human HepG2(2.2.15) cells assessed as inhibition of viral surface antigen secretion; assay type: functional
Summary of the method: (§1)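 Ratio of CC50 in HepG 2.2.15 cells to the IC50 for HBeAg or HBsAg secretion. Both values come from ELISA and cytotoxicity runs on the same cell line. Each input is the mean of two independent experiments.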

[2] = tested on: Hepatitis B virus; experiment: Antiviral activity against Hepatitis B virus infected in human HepG2(2.2.15) cells assessed as inhibition of viral surface antigen secretion after 6 days by ELISA; assay type: functional, organism-based; settings: HepG2 2.2.15, 144 h
Summary of the method: (§2)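 HepG 2.2.15 cells in DMEM with 10% FBS, 37 °C, 5% CO2. Treated for 6 days with refeeding every other day. Culture medium centrifuged at 6000 g to clear debris. HBeAg or HBsAg measured by quantitative ELISA on a microplate reader. IC50 = concentration giving 50% inhibition of secretion. Mean of two independent experiments.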

[3] = Selectivity index, ratio of CC50 for human HepG2(2.2.15) cells to IC50 for Hepatitis B virus infected in human HepG2(2.2.15) cells assessed as inhibition of viral e antigen secretion; assay type: functional; summary of the method: as §1
[4] = tested on: Hepatitis B virus; experiment: Antiviral activity against Hepatitis B virus infected in human HepG2(2.2.15) cells assessed as inhibition of viral DNA replication after 6 days by PCR analysis; assay type: functional, organism-based
Summary of the method: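 HepG 2.2.15 cells in DMEM with 10% FBS, 5 mM L-glutamine, penicillin/streptomycin, 37 °C, 5% CO2; seeded 5 × 10^5 per well, medium changed every 2 days. Compound added after 6 days, refed every other day for 6 more days. HBV DNA by real-time PCR against a cloned HBV plasmid standard series. IC50 = 50% inhibition. Mean of two independent experiments.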

[5] = Cytotoxicity against human HepG2(2.2.15) cells; assay type: cell-based
Summary of the method: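 HepG 2.2.15 cells in DMEM with 10% FBS, 37 °C, 5% CO2. CC50 = concentration killing 50% of cells. Mean of two independent experiments.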

[6] = tested on: Hepatitis B virus; experiment: Antiviral activity against Hepatitis B virus infected in human HepG2(2.2.15) cells assessed as inhibition of viral e antigen secretion after 6 days by ELISA; assay type: functional, organism-based; settings: HepG2 2.2.15, 144 h; summary of the method: as §2

| Structure (SMILES) | pIC50 [2] | IC50 ([4]; hepg2 2.2.15) | pIC50 [6] | pIC50 ([4]; Hepatitis B virus, HepG2 2.2.15, 144 h, read-out: IC50) | Selectivity Index [1] | Selectivity Index [3] | CC50 [5] [µM] |
| --- | --- | --- | --- | --- | --- | --- | --- |
| COc1ccccc1/C=C/C(=O)OCCc1c(-c2ccccc2Cl)c2cc(Cl)ccc2[nH]c1=O | 4.21 | Not Active | 4.62 |  | 13 | 32 | 770 |
| O=C(/C=C/c1ccccc1)OCCc1c(-c2ccccc2Cl)c2cc(Cl)ccc2[nH]c1=O | 4.52 |  | 4.25 |  | 7.6 | 4 | 230 |
| CC(=O)OCCc1c(-c2ccccc2Cl)c2cc(Cl)ccc2[nH]c1=O | 4.13 |  | < 4.57 |  | <1 | <1 | 27 |
| Clc1ccc2nc3c(c(-c4ccccc4Cl)c2c1)CCO3 | < 3.55 |  | < 3.55 |  |  |  | > 280 |
| CCCC(=O)OCCc1c(-c2ccccc2Cl)c2cc(Cl)ccc2[nH]c1=O | 4.46 |  | < 4.28 |  | 1.5 | <1 | 52 |
| O=c1c(CCO)c(-c2ccccc2Cl)c2cc(Cl)ccc2n1Cc1c(F)cccc1F | 4.06 |  | < 2.64 |  | >2.6 |  | > 2300 |
| CCOCC(=O)OCCc1c(-c2ccccc2Cl)c2cc(Cl)ccc2[nH]c1=O | 4.02 |  | < 3.89 |  | 1.4 | <1 | 130 |
| CCCCCCCC(=O)OCCc1c(-c2ccccc2Cl)c2cc(Cl)ccc2[nH]c1=O | 4.40 |  | < 4.11 |  | 1.9 | <1 | 78 |
| CC(=O)OCC(=O)OCCc1c(-c2ccccc2Cl)c2cc(Cl)ccc2[nH]c1=O | 4.24 |  | 4.15 |  | 1.8 | 1.4 | 100 |
| O=C(OCCc1c(-c2ccccc2Cl)c2cc(Cl)ccc2[nH]c1=O)c1ccc([N+](=O)[O-])cc1 | 2.92 |  | 2.80 |  | 1.4 | 1 | 1600 |
| O=C(CN1C(=O)c2ccccc2C1=O)OCCc1c(-c2ccccc2Cl)c2cc(Cl)ccc2[nH]c1=O | 3.77 |  | < 3.02 |  | 5.7 | <1 | 960 |
| Clc1ccc2nc3c(c(-c4ccccc4Cl)c2c1)CCS3 | < 2.62 |  | < 2.62 |  |  |  | > 2400 |
| CC(C)C(=O)OCCc1c(-c2ccccc2Cl)c2cc(Cl)ccc2[nH]c1=O | 4.43 |  | < 4.21 |  | 1.7 | <1 | 62 |
| Cn1c(=O)c(CCO)c(-c2ccccc2Cl)c2cc(Cl)ccc21 | 4.66 |  | 4.47 |  | 1.6 | 1 | 34 |
| COCC(=O)OCCc1c(-c2ccccc2Cl)c2cc(Cl)ccc2[nH]c1=O | 4.49 |  | < 4.13 |  | 1.4 | <1 | 74 |
| O=C(OCCc1c(-c2ccccc2Cl)c2cc(Cl)ccc2[nH]c1=O)c1cccs1 | < 2.77 |  | < 2.77 |  |  |  | > 1700 |
| O=C(CCC1CCCCC1)OCCc1c(-c2ccccc2Cl)c2cc(Cl)ccc2[nH]c1=O | 4.07 |  | 3.96 |  | 1.9 | 1.5 | 160 |
| CC(=O)NCC(=O)OCCc1c(-c2ccccc2Cl)c2cc(Cl)ccc2[nH]c1=O | 4.13 |  | < 3.96 |  | 1.4 | <1 | 110 |
| O=C(OCCc1c(-c2ccccc2Cl)c2cc(Cl)ccc2[nH]c1=O)c1ccccc1 | 4.49 |  | < 4.37 |  | 1.42 | <1 | 43 |
| O=c1[nH]c2ccc(Cl)cc2c(-c2ccccc2Cl)c1CCO | 4.07 |  | 3.44 |  | 4.4 | 1 | 380 |
| O=C(OCCc1c(-c2ccccc2Cl)c2cc(Cl)ccc2[nH]c1=O)c1cccnc1 | 4.26 |  | 4.26 |  | 3 | 3 | 170 |
| O=c1cc(-c2ccccc2Cl)c2cc(Cl)ccc2[nH]1 | 3.34 |  | < 3.00 |  |  |  |  |
| O=C(OCCc1c(-c2ccccc2Cl)c2cc(Cl)ccc2[nH]c1=O)c1ccco1 | 4.29 |  | 4.24 |  | 1.9 | 1.6 | 98 |
| CCC(=O)OCCc1c(-c2ccccc2Cl)c2cc(Cl)ccc2[nH]c1=O | 4.23 |  | 4.21 |  | 1.6 | 1.5 | 95 |
| N#CCC(=O)OCCc1c(-c2ccccc2Cl)c2cc(Cl)ccc2[nH]c1=O | 4.12 |  | < 4.00 |  | 1.3 | <1 | 100 |
| C/C=C(\C)C(=O)OCCc1c(-c2ccccc2Cl)c2cc(Cl)ccc2[nH]c1=O | 4.24 |  | 4.21 |  | 6.1 | 5.6 | 350 |
| Nc1ccn([C@@H]2CS[C@H](CO)O2)c(=O)n1 [LAMIVUDINE] | 1.57 |  | 1.52 |  | 1.1 | 1 |  |

The remaining compounds from weak to strong by pIC50 [2], led by results:

| pIC50 [2] | IC50 ([4]; hepg2 2.2.15) | pIC50 [6] | pIC50 ([4]; Hepatitis B virus, HepG2 2.2.15, 144 h, read-out: IC50) | Structure (SMILES) | Selectivity Index [1] | Selectivity Index [3] | CC50 [5] [µM] |
| --- | --- | --- | --- | --- | --- | --- | --- |
| 2.82 |  | < 2.74 |  | CC12CCC(C(=O)OCCc3c(-c4ccccc4Cl)c4cc(Cl)ccc4[nH]c3=O)(OC1=O)C2(C)C (centres undefined) | >1.2 |  | > 1800 |
| 3.46 |  | < 3.02 |  | O=C(O)Cc1c(-c2ccccc2Cl)c2cc(Cl)ccc2[nH]c1=O | 2.8 | <1 | 950 |
| 3.82 |  | < 3.96 |  | O=C(O)CCC(=O)OCCc1c(-c2ccccc2Cl)c2cc(Cl)ccc2[nH]c1=O | <1 | <1 | 110 |
| 3.82 |  | 3.66 | 3.80 | O=C(/C=C/c1ccc2c(c1)OCO2)OCCc1c(-c2ccccc2Cl)c2cc(Cl)ccc2[nH]c1=O | >8.1 | >5.4 |  |
| 4.09 |  | < 3.70 |  | CCCCC(=O)OCCc1c(-c2ccccc2Cl)c2cc(Cl)ccc2[nH]c1=O | 2.4 | <1 | 200 |
| 4.12 |  | < 3.92 |  | O=CCc1c(-c2ccccc2Cl)c2cc(Cl)ccc2[nH]c1=O | 1.6 | <1 | 120 |
| 4.25 |  | < 4.09 |  | O=C(COc1ccccc1)OCCc1c(-c2ccccc2Cl)c2cc(Cl)ccc2[nH]c1=O | 1.5 | <1 | 81 |
| 4.29 |  | < 4.09 |  | CC(=O)N1CCC(C(=O)OCCc2c(-c3ccccc3Cl)c3cc(Cl)ccc3[nH]c2=O)CC1 | 1.6 | <1 | 82 |
| 4.34 |  | 4.34 |  | O=C(OCCc1c(-c2ccccc2Cl)c2cc(Cl)ccc2[nH]c1=O)C1CCCC1 | 1 | 1 | 46 |
| 4.47 |  | 2.66 |  | O=C(/C=C/c1cccnc1)OCCc1c(-c2ccccc2Cl)c2cc(Cl)ccc2[nH]c1=O | 1.1 | <1 | 39 |
| 4.48 |  | 4.46 |  | O=C(CCOc1ccccc1)OCCc1c(-c2ccccc2Cl)c2cc(Cl)ccc2[nH]c1=O | 1.4 | 1.3 | 46 |
| 4.57 |  | 4.47 |  | O=C(OCCc1c(-c2ccccc2Cl)c2cc(Cl)ccc2[nH]c1=O)C1CCCCC1 | 1.4 | 1.1 | 38 |
| 4.60 |  | 4.66 |  | C/C=C/C(=O)OCCc1c(-c2ccccc2Cl)c2cc(Cl)ccc2[nH]c1=O | 1.2 | 1.3 | 30 |
| 4.64 |  | 4.59 |  | C/C=C/C=C/C(=O)OCCc1c(-c2ccccc2Cl)c2cc(Cl)ccc2[nH]c1=O | 19 | 17 | 440 |
| 4.92 |  | 4.92 |  | O=c1c(CCO)c(-c2ccccc2Cl)c2cc(Cl)ccc2n1Cc1ccccc1 | 2.2 | 2.2 | 26 |
| 5.00 |  | 4.92 |  | C=CCn1c(=O)c(CCO)c(-c2ccccc2Cl)c2cc(Cl)ccc21 | 2.3 | 1.9 | 23 |
